Assay results taken from ChEMBL document CHEMBL1124479, “N-[(arylmethoxy)phenyl] and N-[(arylmethoxy)naphthyl] sulfonamides: potent orally active leukotriene D4 antagonists of novel structure” (J Med Chem, 1989).

Assays:
Cavia porcellus [1] = assay: Inhibition of Leukotriene D4 induced bronchoconstriction in guinea pig by 50 mg/kg i.d.; conditions: at 50 mg/kg
Cavia porcellus [2] = assay: Inhibition of Leukotriene D4 induced bronchoconstriction when compound was administered intraduodenally at a dose of 25 mg/kg in guinea pig
Cavia porcellus [3] = assay: Inhibition of ovalbumin-induced bronchoconstriction when compound was administered intraduodenally at a dose of 50 mg/kg in guinea pig; format: functional; conditions: route intraduodenal
In short: (§1)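 Single-dose screen in guinea pigs, with n animals per group. Significance versus control used a two-tailed Student's t test (p < 0.05), or one-way ANOVA with contrasts based on each treatment's difference from its own control mean.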

Cavia porcellus [4] = assay: Inhibition of ovalbumin-induced bronchoconstriction when compound was administered perorally at a dose of 50 mg/kg in guinea pig; format: functional; conditions: route oral
In short: as §1

Cavia porcellus [5] = assay: Percentage inhibition of Leukotriene D4 when Compound was administered perorally at a dose of 50 mg/kg in guinea pig,; format: functional; conditions: route oral
In short: as §1

Cavia porcellus [6] = assay: Inhibition of Leukotriene D4 induced bronchoconstriction when compound was administered perorally at a dose of 50 mg/kg in guinea pig; format: functional; conditions: route oral
In short: as §1

Cavia porcellus [7] = assay: Inhibition of Leukotriene D4 induced bronchoconstriction when compound was administered perorally at a dose of 25 mg/kg in guinea pig; format: functional; conditions: route oral
In short: as §1

Cavia porcellus [8] = assay: Inhibition of ovalbumin-induced bronchoconstriction when compound was administered perorally at a dose of 25 mg/kg in guinea pig; format: functional; conditions: route oral
In short: as §1

SMILES | inhibition (Cavia porcellus [1]) | inhibition (Cavia porcellus [2]) | further results
CCS(=O)(=O)Nc1ccc2ccc(OCc3nc4ccccc4s3)cc2c1 | 27% |  | 
CCS(=O)(=O)Nc1cccc(OCc2cc3ccccc3s2)c1 |  | 13% | inhibition in vivo at 50 mg/kg (Cavia porcellus [3]): 4%
CCS(=O)(=O)Nc1cccc(OCc2nc3ccccc3s2)c1 | 41% |  | inhibition in vivo at 50 mg/kg (Cavia porcellus [4]): 32%; inhibition in vivo at 50 mg/kg (Cavia porcellus [3]): 35%; inhibition in vivo at 50 mg/kg (Cavia porcellus [5]): 13%
CS(=O)(=O)Nc1cccc(OCc2nc3ccccc3s2)c1 | 60% |  | inhibition in vivo at 50 mg/kg (Cavia porcellus [3]): 44%
O=S(=O)(Nc1cccc(Oc2ccccn2)c1)C(F)(F)F |  | 11% | 
O=C(O)c1ccc(S(=O)(=O)Nc2cccc(OCc3ccc4ccccc4n3)c2)cc1 |  | 0% | 
CCS(=O)(=O)N(C)c1ccc2ccc(OCc3ccc4ccccc4n3)cc2c1 | 37% |  | 
CCS(=O)(=O)Nc1cccc2ccc(OCc3ccc4ccccc4n3)cc12 | -6% |  | 
O=C1CS(=O)(=O)Nc2cc(OCc3ccc4ccccc4n3)ccc21 |  | 78% | inhibition in vivo at 50 mg/kg (Cavia porcellus [6]): 3%
CCCS(=O)(=O)N(c1cccc(OCc2ccc3ccccc3n2)c1)S(=O)(=O)CCC | 4% |  | 
CCS(=O)(=O)Nc1cccc(OCc2ccc3ccccc3c2)c1 | 42% |  | 
CCCCS(=O)(=O)Nc1cccc(OCc2nc3ccccc3n2C)c1 | 2% |  | inhibition in vivo at 50 mg/kg (Cavia porcellus [3]): 8%
CCS(=O)(=O)Nc1ccc2ccc(OCc3ccc4ccccc4n3)cc2c1 | 91% |  | inhibition in vivo at 50 mg/kg (Cavia porcellus [4]): 24%; inhibition in vivo at 50 mg/kg (Cavia porcellus [3]): 20%; inhibition in vivo at 50 mg/kg (Cavia porcellus [6]): 34%
O=S(=O)(Nc1cccc(OCc2csc3ccccc23)c1)C(F)(F)F |  | 13% | 
CCCCS(=O)(=O)Nc1cccc(OCc2nc3ccccc3s2)c1 | 56% |  | inhibition in vivo at 50 mg/kg (Cavia porcellus [3]): 16%
CCS(=O)(=O)Nc1cccc(OCc2nc3ccccc3n2C)c1 | 75% |  | inhibition in vivo at 50 mg/kg (Cavia porcellus [3]): 16%
CCCS(=O)(=O)N(c1cccc(OCc2nc3ccccc3s2)c1)S(=O)(=O)CCC | 38% |  | 
CCCS(=O)(=O)Nc1cccc(OCc2nc3ccccc3s2)c1 | 48% |  | inhibition in vivo at 50 mg/kg (Cavia porcellus [3]): 18%
CS(=O)(=O)Nc1ccc([N+](=O)[O-])cc1OCc1ccc2ccccc2n1 |  | 28% | 
CCCS(=O)(=O)Nc1cccc(OCc2nc3ccccc3n2C)c1 | 37% |  | inhibition in vivo at 50 mg/kg (Cavia porcellus [4]): 17%; inhibition in vivo at 50 mg/kg (Cavia porcellus [3]): 31%; inhibition in vivo at 50 mg/kg (Cavia porcellus [6]): 36%
CS(=O)(=O)Nc1ccc2ccc(OCc3ccc4ccccc4n3)cc2c1 | 68% |  | 
CCS(=O)(=O)Nc1ccc2ccc(OCc3ccc4ccccc4c3)cc2c1 | 28% |  | 
CCCCS(=O)(=O)Nc1ccc2ccc(OCc3ccc4ccccc4n3)cc2c1 | 51% |  | 

Continued, in another order:

inhibition (Cavia porcellus [1]) | inhibition (Cavia porcellus [2]) | SMILES | further results
 | -5% | O=S(=O)(Nc1ccccc1SCc1ccc2ccccc2n1)C(F)(F)F | 
 | 50% | O=S(=O)(Nc1cccc(Oc2cccc3cccnc23)c1)C(F)(F)F | 
 | 69% | COC(=O)CS(=O)(=O)Nc1cccc(OCc2ccc3ccccc3n2)c1 | 
 | 11% | CN(C)S(=O)(=O)Nc1cccc(OCc2ccc3ccccc3n2)c1 | 
 | 46% | O=S(=O)(Nc1cccc(OCc2ccc3ccccc3n2)c1)c1ccc(C(F)(F)F)cc1 | 
 | 100% | O=S(=O)(CC(F)(F)F)Nc1cccc(OCc2ccc3ccccc3n2)c1 | 
30% |  | CCCCS(=O)(=O)Nc1cccc(OCc2ccc3ccccc3n2)c1 | 
 | 28% | O=S(=O)(Nc1ccc(OCc2ccc3ccccc3n2)cc1)C(F)(F)F | 
 | 14% | O=S(=O)(NCCc1cccc(OCc2ccc3ccccc3n2)c1)C(F)(F)F | 
 | 85% | O=S(=O)(Nc1cccc(SCc2ccc3ccccc3n2)c1)C(F)(F)F | inhibition in vivo at 25 mg/kg (Cavia porcellus [7]): 97%; inhibition in vivo at 25 mg/kg (Cavia porcellus [8]): 59%
 | 10% | Cc1ccc(S(=O)(=O)Nc2cccc(SCc3ccc4ccccc4n3)c2)cc1 | 
 | 94% | O=S(=O)(Nc1cccc(OCc2nc3ccccc3s2)c1)C(F)(F)F | 
83% |  | CCS(=O)(=O)Nc1cccc(OCc2ccc3ccccc3n2)c1 | inhibition in vivo at 50 mg/kg (Cavia porcellus [3]): 0%
 | 58% | O=C(O)CS(=O)(=O)Nc1cccc(OCc2ccc3ccccc3n2)c1 | 
 | 24% | O=S(=O)(Nc1ccccc1OCc1ccc2ccccc2n1)C(F)(F)F | 
